Consider eleven molecules from ChEMBL document CHEMBL3232767, “Synthesis of the antiproliferative agent hippuristanol and its analogues from hydrocortisone via Hg(II)-catalyzed spiroketalization: structure-activity relationship” (J Med Chem, 2014).

The source made the active and inactive calls. The calls are words filed in the database; no cut-off is given here.

This assay is filed under the species Oryctolagus cuniculus. Nature of the assay: Inhibition of translation in rabbit reticulocyte lysates using SP6 RNA polymerase at 10 uM by FF/HCV/Ren reporter gene assay. The class given is functional. In short, it runs like this: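 Bicistronic mRNA (cap-dependent FF, HCV IRES-driven Ren as internal standard) translated in vitro at 4 ng/μL in rabbit reticulocyte lysate; compounds at 10 μM final vs 0.5% DMSO vehicle; anisomycin as control. FF and Ren luciferase read by luminometer, normalized to vehicle set at 1; duplicates averaged, error of the mean given.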
A general note: Reporter assays use an easily measured gene product as a stand-in for the process of interest.
Regarding `C[C@H]1C[C@@]2(O[C@H]3C[C@H]4[C@@H]5CC[C@H]6C[C@@H](O)CC[C@]6(C)[C@H]5[C@@H](O)C[C@]4(C)[C@H]3[C@@]2(C)O)OC1(C)C`, the inhibition entry is “inactive”.
For the molecule `CC[C@@]1(O)[C@H]2[C@H](C[C@H]3[C@@H]4CC[C@H]5C[C@H](O)CC[C@]5(C)[C@H]4[C@@H](O)C[C@@]32C)O[C@@]12C[C@H](C)C(C)(C)O2`, the inhibition result is “inactive”.
Turning to `C[C@H]1C[C@]2(O[C@H]3C[C@H]4[C@@H]5CC[C@H]6C[C@H](O)CC[C@]6(C)[C@H]5[C@@H](O)C[C@]4(C)[C@H]3[C@H]2O)OC1(C)C`, the inhibition result is “inactive”.
For the molecule `C[C@H]1C[C@]2(O[C@H]3C[C@H]4[C@@H]5CC[C@H]6C[C@H](O)CC[C@]6(C)[C@H]5[C@@H](O)C[C@]4(C)[C@H]3C2=O)OC1(C)C`, the inhibition result was “inactive”.
As for `CC[C@@]1(O)[C@H]2[C@H](C[C@H]3[C@@H]4CC[C@H]5C[C@H](O)CC[C@]5(C)[C@H]4[C@@H](O)C[C@@]32C)O[C@]12C[C@H](C)C(C)(C)O2`, the inhibition result is “inactive”.
For `C[C@H]1C[C@]2(O[C@H]3C[C@H]4[C@@H]5CC[C@H]6C[C@H](O)CC[C@]6(C)[C@H]5[C@@H](O)C[C@]4(C)[C@H]3[C@]2(O)CO)OC1(C)C`, the inhibition result was “inactive”.
Take `C[C@H]1C[C@@]2(O[C@H]3C[C@H]4[C@@H]5CC[C@H]6C[C@H](O)CC[C@]6(C)[C@H]5[C@@H](O)C[C@]4(C)[C@H]3[C@@]2(C)O)OC1(C)C`: the inhibition result was “Active”.
The value for `C[C@H]1C[C@]2(O[C@H]3C[C@H]4[C@@H]5CC[C@H]6C[C@H](O)CC[C@]6(C)[C@H]5[C@@H](O)C[C@]4(C)[C@H]3[C@@]2(C)O)OC1(C)C` was “Active”.
In the case of `C[C@H]1C[C@@]2(O[C@H]3C[C@H]4[C@@H]5CC[C@H]6C[C@H](O)CC[C@]6(C)[C@H]5[C@@H](O)C[C@]4(C)[C@H]3[C@H]2O)OC1(C)C` it was “inactive”.
With `COc1ccc(C[C@H]2NC[C@H](O)[C@H]2OC(C)=O)cc1`, the inhibition entry is “Active”.
On to `C[C@H]1C[C@@]2(O[C@H]3C[C@H]4[C@@H]5CC[C@H]6C[C@H](N)CC[C@]6(C)[C@H]5[C@@H](O)C[C@]4(C)[C@H]3[C@@]2(C)O)OC1(C)C`, for which the inhibition entry is “inactive”.
